# Assay outcomes from PubChem.
# Sampled rows, rich in hits. Any-hit rate of the full collection: about 1.8%.
# NR2E3 ag-1: human photoreceptor-specific nuclear receptor agonism; Q9Y5X4; CHO-S Gal4-NCOR/VP16-NR2E3 two-hybrid, luciferase; inhibition of corepressor binding, % at 3.98 µM; hit rate 0.35% among 360,000;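 active = inhibition above the mean of all tested compounds plus 3 SD, cut at about 70% in these data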;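 also: 0% = DMSO with NR2E3 transfected cells and 100% = cells lacking NR2E3 construct; higher means lower luciferase signal from less NR2E3 corepressor binding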
# Target sequence (Q9Y5X4 whole entry, looked up, the tested form may be a part): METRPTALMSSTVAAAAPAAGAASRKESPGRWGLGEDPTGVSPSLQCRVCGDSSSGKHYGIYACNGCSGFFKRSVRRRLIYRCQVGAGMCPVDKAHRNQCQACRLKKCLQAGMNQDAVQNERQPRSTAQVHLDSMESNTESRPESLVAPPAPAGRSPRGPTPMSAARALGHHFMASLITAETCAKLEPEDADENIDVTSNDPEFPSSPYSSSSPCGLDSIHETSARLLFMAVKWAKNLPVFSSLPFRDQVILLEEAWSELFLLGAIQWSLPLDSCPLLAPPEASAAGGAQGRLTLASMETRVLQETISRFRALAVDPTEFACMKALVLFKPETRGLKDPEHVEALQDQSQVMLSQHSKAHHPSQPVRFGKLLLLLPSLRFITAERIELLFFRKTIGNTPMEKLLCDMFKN
# NR2E3 ag-2: agonists of human nuclear receptor NR2E3. GST-NR2E3/biotin-RetCOR TR-FRET, 1536-well. inhibition of corepressor binding, % at 4.78 µM. hit rate 0.12% among 320,000;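 active = percent inhibition above the cutoff of mean plus 3 SD of all tested compounds, set per screening campaign, cut at about 20% in these data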;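 also: 0% = DMSO wells and 100% = biotin wells as full block of FRET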
#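 Test system: GST-NR2E3 and biotin-RetCOR proteins | Quantity: 1.35 nM GST-tagged NR2E3 final | Medium: Tris pH 7.5 | Also added: 7 nM biotin-RetCOR | Dosing: Compound at 4.8 µM, single dose | Timing: 5 h at 4 °C | Detection: Time-resolved FRET | Read-out basis: Percent inhibition | Benchmarks: Biotin wells as high control, 0.6% DMSO wells as low control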
# Jurkat NFkB inh: lowers PMA/ionomycin-induced NF-kB signal in Jurkat cells | inhibition, % at 4 µM | hit rate 0.53% among 330,000 | AID 435003 | PMA/ionomycin-induced NF-kB luciferase reporter, luminescence; in the data active = inhibition above about 50%
# GalR3 antagonist: antagonists of human GalR3 | O60755 | HEK293 GalR3-CNG cAMP membrane potential fluorescence; galR3 body fused to GalR1 C-terminus | inhibition, % at 3 µM | hit rate 0.44% among 360,000 | AID 651719;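 active = inhibition above the screen-wide average plus 3 SD, cut at about 13% in these data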;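 also: forskolin and galanin both at EC90 stimulate the cells; cAMP rise reported by CNG channel membrane potential dye signal; 0% = forskolin plus galanin with DMSO and 100% = forskolin alone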
# Target sequence (O60755 1-299 limits assumed): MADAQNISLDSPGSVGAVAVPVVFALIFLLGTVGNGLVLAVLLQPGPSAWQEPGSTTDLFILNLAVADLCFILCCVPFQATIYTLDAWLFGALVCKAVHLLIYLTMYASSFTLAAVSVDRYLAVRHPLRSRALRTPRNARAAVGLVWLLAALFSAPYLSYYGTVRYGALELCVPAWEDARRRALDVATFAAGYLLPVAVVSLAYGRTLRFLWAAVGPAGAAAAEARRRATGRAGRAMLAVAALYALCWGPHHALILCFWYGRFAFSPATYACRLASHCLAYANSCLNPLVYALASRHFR
# 697 NFkB inh: inhibitors of the PMA/ionomycin-induced NF-kB reporter in 697 B cells. 697 B-cell NF-kB luciferase reporter, 16 h. inhibition, % at 4 µM. hit rate 0.33% among 330,000; in the data active = inhibition above about 35%
# Gli-Sufu antag: blocks Gli-Sufu signaling in a luciferase reporter. Sufu-KO-LIGHT fibroblasts, Gli luciferase reporter luminescence. inhibition, % at 5 µM. hit rate 0.74% among 340,000. AID 588413;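 active = inhibition above about 55%, limit read from the data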;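 also: 0% = DMSO-treated cells and 100% = wells with medium but no cells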
# Gli antag conf: confirmation of Gli-SUFU pathway antagonists | hit rate 40% among 2,500 | Sufu-KO-LIGHT cells, Gli luciferase reporter, luminescence | shares compounds with Gli-Sufu antag | inhibition, % at 5 µM;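 active = mean inhibition at 5 µM reaching about 45%, limit read from the data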;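 also: plate controls were DMSO-treated cells for no effect and wells lacking cells for full effect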
# Gli cytotox: cytotoxic in Gli-SUFU antagonist counter-screen; cytotoxicity, % at 5 µM; hit rate 32% among 2,500; Sufu-KO-LIGHT cells cytotoxicity, ATP luminescence; shares compounds with Gli-Sufu antag;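 active = mean cytotoxicity at 5 µM above about 25%, limit read from the data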;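 also: cells exposed to compound overnight for roughly 16 to 18 hours; plate controls were DMSO wells with cells for no effect and medium without cells for full effect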
# Wnt3a counter: counter-screen for Gli-SUFU antagonists: Wnt3a reporter inhibition | hit rate 20% among 2,500 | shares compounds with Gli-Sufu antag | inhibition, % at 6.25 µM | Wnt-LIGHT cells, Wnt3a-driven luciferase reporter, luminescence | AID 651995;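 active = mean inhibition above about 25%, limit read from the data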
# Active calls of the source: *; / = not tested or not shown.
SMILES,NR2E3 ag-1,NR2E3 ag-2,Jurkat NFkB inh,GalR3 antagonist,697 NFkB inh,Gli-Sufu antag,Gli antag conf,Gli cytotox,Wnt3a counter
CN(C)c1ccc(/C=N/NC(=O)C[n+]2ccccc2)cc1,-22.5,-3.9,-9.7,-4.7,-3.6,52.6,9.7,5.7,-13.9
O=C(NNc1nc(=O)c2cccnc2s1)c1ccccc1O,6.2,0.2,-11.2,-6.2,-21.8,85.0*,24.9,26.7*,-20.7
CCCOc1ccccc1C1CC(=O)Nc2cc3c(cc21)OCCO3 (stereo not drawn),29.5,1.1,47.7,/,-16.9,65.9*,65.3*,59.9*,-10.0
COc1cccc(CN(C)C(=O)c2cccc(S(=O)(=O)N3CCN(c4ccccc4)CC3)c2)c1,43.9,/,/,3.8,/,/,/,/,/
COc1ccc(CCN2CCCn3c2nc2c3c(=O)n(C)c(=O)n2C)cc1OC,-16.4,/,10.9,-1.9,-5.4,3.1,/,/,/
CC(=O)N1CCC(C(=O)N2CCN(S(=O)(=O)c3ccc(Cl)s3)CC2)CC1,-2.6,1.7,-9.2,0.8,-4.1,97.0*,15.2,22.0,11.4
CCOc1cc(/C=C2/NC(=O)N(Cc3ccccc3F)C2=O)ccc1O,19.4,0.6,29.4,-2.0,4.6,74.3*,70.5*,19.3,45.4*
CC(=O)c1ccc(S(=O)(=O)N2CCN(C(=O)C(=O)c3cccc(C(F)(F)F)c3)CC2)cc1,/,/,/,-4.9,/,/,/,/,/
CC1CCC(C(C)C)C(OC(=O)C[n+]2cccc(C(N)=O)c2)C1 (stereo not drawn),-13.1,-2.1,0.9,-1.9,11.6,-27.7,/,/,/
c1ccc(-c2nn(-c3ccccc3)[n+](-c3ccccc3)n2)cc1,9.2,/,/,-6.0,/,63.3*,66.7*,13.5,32.8*
Cc1cnn2c(C3CC3)ccnc12,-5.7,5.7,0.5,5.1,10.9,57.7*,11.9,19.2,-7.5
COCCn1nnnc1C(c1cccs1)N1CCN(c2nc3ccccc3s2)CC1 (stereo not drawn),-13.8,2.0,-11.9,-1.8,6.5,2.3,/,/,/
COc1ccccc1NC(=O)C(=O)N/N=C(\C)CC(=O)Nc1ccccn1,15.3,-1.3,-0.8,1.2,-5.3,/,/,/,/
C=CCOC(=O)Nc1nc(CCNC(=O)OC(C)(C)C)c(C(=O)OC)s1,/,/,/,-6.0,/,/,/,/,/
O=S1(=O)N[C@H](Cc2ccccc2)COc2cccc(N3CCCCC3)c21,/,/,/,-6.1,/,/,/,/,/
Fc1ccc(-n2nnc(-c3cccnc3)n2)cc1,-77.4,-2.0,-26.9,10.3,-36.4,-72.9,/,/,/
COC(=O)C1=C(C)N(C)C(=NCC2CC2)NC1c1cccc(F)c1 (stereo not drawn),/,/,/,-6.5,/,/,/,/,/
NC(N)=NN=C(c1ccc(F)cc1)c1ccc(C(F)(F)F)cc1,16.2,/,/,1.7,/,56.5*,36.2,49.7*,-42.7
COc1ccc(-c2cc(C(F)(F)F)n3nc(N)nc3n2)cc1,2.1,5.8,-11.4,/,-9.3,-4.7,/,/,/
CCOC(=O)N1CCC(N(C(=O)Nc2ccc(Cl)c(Cl)c2)C(C)CC)CC1 (stereo not drawn),20.8,1.6,12.3,1.3,0.8,64.8*,30.6,20.1,-37.3
CCCCc1c(-c2ccccc2OC)ncn1Cc1ccc(C(C)(C)C)cc1,/,/,/,-7.3,/,/,/,/,/
Cc1ccc2nc3c(cc(S(=O)(=O)c4ccccc4)c(=N)n3Cc3ccco3)c(=O)n2c1,-89.1,-1.6,-86.1,4.1,-109.4,50.7,-0.8,14.6,-38.9
COc1ccc(C2c3c(-c4ccccc4O)n[nH]c3C(=O)N2Cc2ccco2)cc1OC (stereo not drawn),-11.8,-1.6,6.7,-8.2,10.4,2.1,/,/,/
CN(C)c1ccc([N+](=O)[O-])cc1C(=O)O,-7.9,-0.9,2.1,5.1,14.8,18.2,/,/,/
COc1cc(NC(=O)NC2Cc3ccccc3C2)cc(OC)c1,-22.3,-1.6,-30.9,-8.8,-4.0,-11.8,/,/,/
SMILES,NR2E3 ag-1,NR2E3 ag-2,Jurkat NFkB inh,GalR3 antagonist,697 NFkB inh,Gli-Sufu antag,Gli antag conf,Gli cytotox,Wnt3a counter
CCCc1nc(SCC(=O)Nc2nnc(SCC)s2)c2c(=O)n(C)c(=O)n(C)c2n1,-13.7,-0.1,8.2,/,2.6,57.8*,55.7*,34.6*,6.7
C=CCNc1ccc2c(c1)OC[C@@H](CC(C)C)NS2(=O)=O,/,/,/,-7.8,/,/,/,/,/
O=C(CCN1C(=O)S/C(=C\C=C\c2ccccc2)C1=O)Nc1ccc(O)cc1,-12.0,-1.2,-56.3,-5.5,-84.1,-17.1,/,/,/
O=C(N[C@H](Cc1ccccc1)C(=O)NCc1ccccn1)[C@H]1O[C@@H](n2ccc(=O)[nH]c2=O)[C@H](O)[C@@H]1O,/,/,/,-5.2,/,/,/,/,/
COc1cccc(-c2cc(C(=O)Nc3ccncc3)c3ccccc3n2)c1,-5.2,2.6,-0.4,0.9,-65.2,0.9,/,/,/
CCN(Cc1ccccc1)S(=O)(=O)c1ccc(S(=O)(=O)N(Cc2ccccn2)Cc2ccco2)cc1,0.0,2.7,14.5,-4.8,5.4,6.5,/,/,/
Cc1nc2ncnn2c(N2CCN(C(c3ccccc3)c3ccccc3)CC2)c1C,7.1,-2.8,-7.4,-5.5,-16.7,7.8,/,/,/
COc1ccc(CNC(=O)CCCn2ccc3cc(S(=O)(=O)N4CCCC4)ccc32)cc1,-19.4,3.9,43.5,0.8,-16.8,59.3*,7.7,26.6*,-96.9
CN(C1CCCCC1)S(=O)(=O)c1ccc(NC(=S)NC(=O)c2cccs2)cc1,-9.6,-4.9,18.7,-6.0,12.2,63.0*,19.3,7.9,1.2
CC(C)[C@@H]1CC[C@@H](C)C[C@H]1OC(=O)C[n+]1cc(-c2ccc(Cl)cc2)n2c1CCCCC2,-13.9,-2.9,21.3,-5.5,-13.8,66.0*,77.2*,34.8*,-32.5
O=C1NCCOC(=O)[C@H](Cc2ccc(F)cc2)C/C=C\C[C@H]1CC(=O)N(CCO)Cc1ccccc1,-4.8,/,9.2,3.5,-28.8,-0.9,/,/,/
Cn1c(O)c(N=NC(=O)CNC(=O)c2cccnc2)c2ccccc21,-34.5,-5.0,3.6,2.6,10.9,51.1,25.2,0.5,3.9
COc1ccccc1NS(=O)(=O)c1cccc(C(=O)NC2CCN(Cc3ccccc3)CC2)c1,35.1,1.0,45.1,/,-22.6,53.7,57.3*,26.9*,-0.6
Cc1ccc2cc(CN(CC3CCCO3)C(=S)Nc3ccccc3)c(=O)[nH]c2c1C (stereo not drawn),-29.7,1.4,36.9,3.3,-129.2,65.0*,81.5*,32.7*,21.7
Cc1cccc(C(=O)NC2CCN(C(=O)Nc3ccccc3C)CC2)c1,9.7,1.1,1.4,-5.6,6.3,66.7*,24.2,0.4,3.5
CN1CCN(C(=O)C(N)Cc2ccccc2)CC1 (stereo not drawn),-9.6,-3.0,-6.2,-5.1,3.7,2.0,/,/,/
CC(C)(C)N(NC(=O)Nc1ccc(Cl)c(Cl)c1)C(=O)c1ccccc1,6.4,4.5,-4.5,-5.7,18.1,8.0,/,/,/
